Screening data from PubChem.
TAAR1 agonist – human TAAR1 agonism; 360,000 tested, 0.99% active; CHO RD-HGA16 TAAR1, Fluo-8 calcium fluorescence; vehicle wells 0%, saturating PEA agonist 100%; activation, % at 3 µM;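 active means activation above the mean activation of all test compounds in the run plus 3 SD, cut at about 38% in these data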
Target sequence (Q96RJ0 whole entry, looked up): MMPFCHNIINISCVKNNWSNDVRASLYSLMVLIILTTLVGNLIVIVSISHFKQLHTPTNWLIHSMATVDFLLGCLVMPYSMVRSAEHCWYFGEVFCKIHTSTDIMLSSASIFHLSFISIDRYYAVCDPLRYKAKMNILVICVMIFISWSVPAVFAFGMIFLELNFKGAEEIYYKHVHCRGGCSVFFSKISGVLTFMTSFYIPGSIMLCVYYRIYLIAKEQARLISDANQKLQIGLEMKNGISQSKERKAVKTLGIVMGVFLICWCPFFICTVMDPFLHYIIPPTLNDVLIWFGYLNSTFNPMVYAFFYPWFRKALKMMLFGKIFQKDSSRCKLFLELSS
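System: CHO RD-HGA16 cells carrying human TAAR1 plus Gα16; Incubation: 17-24 h seeding, 75 min 37 °C dye, 30 min RT; Measured by: Fluo-8 fluorescence, 5 s baseline then 140 s kinetic read; Control set: DMSO and PEA EC100; Replication: single well for each compound.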
TAAR1 antagonist – antagonists of human TAAR1. Q96RJ0. CHO RD-HGA16 TAAR1, Fluo-8 calcium fluorescence, antagonist. inhibition, % at 3 µM. 360,000 tested, 1.5% active. AID 624466;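 active means inhibition above a per-plate cutoff, the mean inhibition of test compounds on that plate plus 3 SD, cut at about 49% in these data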
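Test system – hTAAR1-expressing CHO RD-HGA16 cells, Gα16-coupled · Also added – β-PEA at EC80 concentration, post-compound challenge · Compound – 3 µM, single point · Incubation – dye loading 75 min at 37 °C, then 30 min room temperature · Measured by – Fluo-8 intracellular calcium dye fluorescence, real-time kinetic reads · Benchmarks – vehicle and agonist controls · Replicates – singlicate, one well per test compound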
V1R ag counter – counter-screen for oxytocin receptor agonists: human V1a receptor agonists | P37288 | CHO-V1R cells, Fluo-8 calcium fluorescence, agonist mode; 0% DMSO, 100% 3 nM vasopressin | activation, % at 3 µM | 320,000 tested, 0.25% active | AID 2797;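 active means activation above the mean activation of all tested compounds plus 3 SD, per screening run, cut at about 20% in these data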;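 further: signal is peak over basal fluorescence ratio across a 100 second FLIPR read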
Target sequence (P37288 whole entry, looked up): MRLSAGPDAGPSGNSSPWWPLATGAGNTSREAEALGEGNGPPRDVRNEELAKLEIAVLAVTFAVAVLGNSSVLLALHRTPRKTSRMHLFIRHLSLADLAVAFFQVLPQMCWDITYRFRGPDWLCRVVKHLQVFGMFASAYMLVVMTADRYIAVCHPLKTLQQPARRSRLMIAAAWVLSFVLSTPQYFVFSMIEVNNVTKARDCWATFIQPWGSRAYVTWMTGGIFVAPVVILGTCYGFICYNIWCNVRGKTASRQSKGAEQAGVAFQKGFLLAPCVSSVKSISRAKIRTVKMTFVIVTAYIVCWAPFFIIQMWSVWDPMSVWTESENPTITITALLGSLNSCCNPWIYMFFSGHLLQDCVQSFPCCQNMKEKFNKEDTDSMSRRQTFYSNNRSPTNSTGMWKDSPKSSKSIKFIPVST
OXTR ag – human OXTR agonism; CHO-OTR cells, Fluo-8 calcium fluorescence; normalized: DMSO 0%, oxytocin 100%; activation, % at 3 µM; P30559; 320,000 tested, 0.32% active;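 active means activation above the mean of all tested compounds plus 3 SD, cutoff set per screening run, cut at about 20% in these data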;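 further: peak over basal fluorescence ratio from a 100 s FLIPR kinetic read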
OXTR potentiator – human OXTR potentiation | activation, % at 3 µM | 320,000 tested, 0.061% active | P30559 | CHO-OTR cells, Fluo-8 calcium fluorescence, potentiator mode; 0% = oxytocin EC15, 100% = EC100;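 active means activation above that plate's cutoff, the mean activation of tested compounds plus 3 SD, cut at about 6.6% in these data, passing the limit was not always enough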
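Dosing: Single dose, 3.0 µM nominal final compound concentration | Material: Human OTR in CHO cells | Technique: Kinetic Fluo-8 calcium fluorescence | Benchmarks: EC15 oxytocin alone as 0%, 75 nM oxytocin as 100% | Probe or stimulus: Oxytocin at about EC15, sub-maximal agonist stimulus | Incubation: Compound 6 min at room temperature before oxytocin, 100 s read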
TAAR1 ag confirm – confirmation of human TAAR1 agonists | shares compounds with TAAR1 agonist | CHO RD-HGA16 TAAR1, Fluo-8 calcium fluorescence; scaled: DMSO 0%, maximal phenethylamine 100% | activation, % at 3 µM | 2,400 tested, 82% active;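 active means activation above a cutoff set at the run's mean compound activation plus 3 SD, cut at about 39% in these data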
Ga16 nonsel ag – counter-screen for TAAR1 agonists: nonselective agonists in parental cells; shares compounds with TAAR1 agonist; CHO-Ga16 parental, Fluo-8 calcium fluorescence; normalized to maximal ATP response, DMSO zero; activation, % at 3 µM; 2,400 tested, 50% active; AID 651787;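 active means activation above the run cutoff, the mean activation over all tested wells plus 3 SD, cut at about 12% in these data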
TAAR1 desensitize – TAAR1 response desensitization, agonist counter-screen; 2,400 tested, 46% active; CHO RD-HGA16 hTAAR1, Fluo-8 calcium, beta-PEA response inhibition; shares compounds with TAAR1 agonist; AID 651951; inhibition, % at 3 µM;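 active means inhibition above the run cutoff, the mean inhibition of all test compounds plus 3 SD, cut at about 49% in these data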;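 further: beta-PEA stimulus applied at its EC80; loss of beta-PEA calcium signal after compound pretreatment read as receptor desensitization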
Ga16 antag count – nonselective Ga16 antagonist in TAAR1 agonist counter-screen | AID 651952 | shares compounds with TAAR1 agonist | CHO-Ga16 ATP-induced calcium, Fluo-8 fluorescence | inhibition, % at 3 µM | 2,400 tested, 39% active;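 active means inhibition above the plate's mean compound inhibition plus 3 SD, computed per plate, cut at about 22% in these data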
Hits are given with their value; i = inactive; nt = no result shown. Sampled rows, rich in hits. Any-hit rate of the full collection: about 2.3%.

SMILES | TAAR1 agonist | TAAR1 antagonist | V1R ag counter | OXTR ag | OXTR potentiator | TAAR1 ag confirm | Ga16 nonsel ag | TAAR1 desensitize | Ga16 antag count
COc1ccc(OC)c(S(=O)(=O)CC(=O)c2cc3ccc(OC)cc3oc2=O)c1 | nt | nt | i | i | i | nt | nt | nt | nt
O=c1c2ccccc2sn1-c1ccc(S(=O)(=O)N2CCCC2)cc1 | i | i | i | i | i | nt | nt | nt | nt
COC(=O)C1CN(C(=O)c2ccc(OC(F)F)cc2)c2ccccc2O1 (centres undefined) | i | i | i | i | i | nt | nt | nt | nt
C[C@H](NC(=O)[C@@H]1CSC2c3ccccc3C(=O)N21)C(=O)NCCc1ccccc1 (some centres undefined) | 68 | i | i | i | i | 81 | i | i | i
Cc1ccccc1C(=O)NNC(=S)NC(=O)c1ccccc1 | 123.3 | 55.4 | 40.0 | 53.5 | i | 134.6 | 111.9 | 99.7 | 78.1
CCCC(=O)NC(=S)Nc1ccc(S(=O)(=O)Nc2ccc(OCC)cc2)cc1 | 74 | i | i | i | i | 85 | 35 | 66 | 39
O=C(NC(=S)NNC(=O)c1ccccc1O)c1ccccc1 | 66.0 | i | i | i | i | 75.6 | 66.3 | i | i
Cc1ccc(C)c(OCC(=O)NNC(=O)c2ccc(=O)[nH]c2)c1 | i | i | i | i | i | nt | nt | nt | nt
CCOc1ccc(NS(=O)(=O)c2ccc(C(=O)NCC(c3ccco3)N3CCCC3)cc2)cc1 (centres undefined) | 65 | i | 23 | 35 | i | 83 | 39 | i | 29
COc1ccc(-c2cc(-c3cccnc3)c(C#N)c(N)n2)cc1 | 46 | i | i | i | i | i | i | i | 22
O=C(CSC1=NS(=O)(=O)c2cc(F)ccc2N1)Nc1ccccc1 | i | i | i | i | i | nt | nt | nt | nt
CCCCCCCCN1C(=O)[C@H](CC(=O)NCCc2ccccc2OC)C[C@@]2(C(=O)OCC)CCCC=C12 | 56 | i | nt | nt | nt | 57 | i | i | i
CCOc1ccc(NC(=O)CN(C)C(=O)c2cc(C)nc3ccccc23)cc1OCC | i | i | i | i | i | nt | nt | nt | nt
COc1ccccc1Nc1nc(N)nc(CN2CCc3ccccc3C2)n1 | 43 | i | i | i | i | 54 | i | i | i
O=C(NCCN1CCOCC1)c1ccccc1N1C(=O)[C@@H]2Cc3c([nH]c4ccccc34)C(c3ccccc3)N2C1=O (some centres undefined) | i | i | i | i | i | nt | nt | nt | nt
Cc1cc(C)nc(Nc2nc(C(N)CCc3ccccc3)cs2)n1 (centres undefined) | i | i | nt | nt | nt | nt | nt | nt | nt
O=C1CCC/C(=N/Nc2ccc(Cl)cc2)C1 | i | i | i | i | i | nt | nt | nt | nt
CCc1c(C)nc2ncnn2c1NCCc1ccccc1 | 76 | i | i | i | i | 92 | 13 | 61 | 24
CCN(CC)c1ccc(C(=C2C=CC(=[N+](CC)CC)C=C2)c2ccc(N(CC)CC)cc2)cc1 | 50 | 95 | nt | nt | nt | 68 | 45 | 92 | 84
O=C(Cc1ccccc1)Nc1ccc(NC(=O)c2ccccc2)nc1 | 53 | i | i | i | i | 64 | i | i | i
CC(C)(C)NC(=S)NNC(=O)[C@H]1C[C@@H]1c1ccccc1 | i | i | i | i | i | nt | nt | nt | nt
Cc1ccc(S(=O)(=O)n2nc(OC(=O)c3cccs3)cc2N)cc1 | 92 | i | i | i | i | 65 | 33 | i | i
CCCCN1C(=O)/C(=C/C=C2\SCCN2C)SC1=S | 71 | i | nt | nt | nt | 50 | 34 | i | 45
O=C(NC(=S)NNC(=O)[C@H]1C[C@@H]1c1ccccc1)c1cccc(F)c1 | 77 | i | i | i | i | 74 | 83 | i | 30
CC1CCCC(C)N1CC(O)COCc1ccccc1F (centres undefined) | i | i | i | i | i | nt | nt | nt | nt
SMILES | TAAR1 agonist | TAAR1 antagonist | V1R ag counter | OXTR ag | OXTR potentiator | TAAR1 ag confirm | Ga16 nonsel ag | TAAR1 desensitize | Ga16 antag count
COc1cccc(C2C(C(=O)Nc3ccccc3)=C(C)N=c3s/c(=C/c4ccc(OCC(=O)O)cc4)c(=O)n32)c1 (centres undefined) | i | i | i | i | i | nt | nt | nt | nt
CC(=O)C(C(C)=O)c1cc(NS(=O)(=O)c2ccccc2)ccc1NS(=O)(=O)c1ccccc1 | 102 | i | i | i | i | 67 | 44 | 49 | 22
Cc1ccc(S(=O)(=O)n2ccc(OC(=O)c3cccs3)n2)cc1 | 99 | i | i | i | i | 81 | 45 | i | i
Cc1ccc([N+](=O)[O-])c2c1C(N1CC(C)OC(C)C1)C(C)(C)O2 (centres undefined) | i | i | i | i | i | nt | nt | nt | nt
CC(C)c1ccc(N2C(=O)/C(=C/N(C)C)SC2=S)cc1 | 59 | 49 | 25 | 38 | i | 58 | 56 | 51 | 65
COc1ccc(N(CCCN2C(=O)c3cccc4cccc(c34)C2=O)C(=O)c2cccs2)cc1 | i | i | i | i | i | nt | nt | nt | nt
O=C(Cc1cccs1)N[C@@H]1c2ccccc2CC[C@@H]1OCc1ccccc1 | 59.5 | 82.5 | nt | nt | nt | i | i | i | i
CN(c1cccc(NC(=O)Nc2cccc(Cl)c2)c1)S(C)(=O)=O | 43 | i | i | i | i | i | i | i | 29
C[C@H](CO)N1C[C@H](C)[C@@H](CN(C)C(=O)NC2CCCCC2)Oc2ccc(NC(=O)Cc3ccccc3)cc2C1=O | i | i | i | i | i | nt | nt | nt | nt
COc1ncnc2c1ncn2CCCNCC(C)c1ccccc1 (centres undefined) | 65 | i | nt | nt | nt | 81 | i | 50 | i
CCC(=O)N(CC)c1nc(-c2cc(OC)ccc2OC)cs1 | 50 | i | i | i | i | 45 | 35 | i | 26
COc1ccc(/C(C)=N/NC(=O)c2nnn(-c3nonc3N)c2-c2ccccc2)cc1 | 123 | i | i | i | i | 103 | 63 | i | i
C[C@H](O)[C@@H]1C(=O)N2CCc3c([nH]c4c(-c5ccc6c(c5)OCO6)cccc34)[C@@H]2C[C@@H]1N(C)C(=O)Nc1ccccc1 | i | i | nt | nt | nt | nt | nt | nt | nt
O=C(NCCCN1CCCC1)c1ccc2c(c1)N(Cc1ccccc1)CCS2 | i | i | i | i | i | nt | nt | nt | nt
CN(C)c1ccc(/C=C/C(=O)c2cccc(Br)c2)cc1 | 328 | 109 | 155 | 94 | i | 126 | 125 | 85 | 83
CC(C)(C)OC(=O)N1CCCC(C(=O)Nc2cccc(C(=O)NC3CC3)c2)C1 (centres undefined) | i | i | nt | nt | nt | nt | nt | nt | nt
CCc1ccc(/C=N/NC(=O)c2nnn(-c3nonc3N)c2C(C)C)cc1 | 133 | 80 | 47 | 55 | i | 134 | 101 | 96 | 59
CCCS(=O)(=O)NC(=O)C1(C)CCN1C(=O)Cc1ccc(Cl)cc1Cl (centres undefined) | i | i | nt | nt | nt | nt | nt | nt | nt
Cc1ccc(C(=O)Nn2cnnc2)cc1S(=O)(=O)N1CCOCC1 | i | i | i | i | i | nt | nt | nt | nt
